Converted amounts (≈) assume the structure as drawn. The source made the active and inactive calls.
Columns and labels:
Staphylococcus aureus [1] = assay: Antimicrobial activity against Staphylococcus aureus clinical isolate at 50 ug/disk incubated for 20 +/- 4 hrs by agar disk diffusion method; format: functional; conditions: read-out: DIZ
Summary of the method: (§1)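 Agar disk diffusion on Mueller-Hinton agar swab-seeded from a 0.5 McFarland inoculum (about 10^8 CFU/ml). Cellulose discs got 50 μg compound (10 μl of 5 g/L in DMSO); a 10 μL DMSO disc was the control. Incubated aerobically at 35 ± 2 °C for 20 ± 4 h, then growth-inhibition diameters measured.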

Staphylococcus aureus [2] = assay: Antimicrobial activity against Staphylococcus aureus ATCC 29213 at 50 ug/disk incubated for 20 +/- 4 hrs by agar disk diffusion method; format: functional; conditions: read-out: DIZ; summary of the method: as §1
[3] = system: Staphylococcus epidermidis; assay: Antimicrobial activity against Staphylococcus epidermidis clinical isolate at 50 ug/disk incubated for 20 +/- 4 hrs by agar disk diffusion method; format: functional; conditions: read-out: DIZ; summary of the method: as §1
Streptococcus pyogenes = assay: Antimicrobial activity against Streptococcus pyogenes clinical isolate at 50 ug/disk incubated for 20 +/- 4 hrs by agar disk diffusion method; format: functional; conditions: read-out: DIZ
Summary of the method: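 Plates of MH + 5% horse blood were swabbed with a 0.5 McFarland inoculum and received discs with 50 μg compound (from 5 g/L in DMSO) plus a 10 μL DMSO control disc. Incubation at 35 ± 2 °C aerobically with 5% CO2 for 20 ± 4 h, then zone diameters measured.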

Bacillus subtilis = assay: Antimicrobial activity against Bacillus subtilis clinical isolate at 50 ug/disk incubated for 20 +/- 4 hrs by agar disk diffusion method; format: functional; conditions: read-out: DIZ; summary of the method: as §1
Clostridium perfringens = assay: Antimicrobial activity against Clostridium perfringens clinical isolate at 50 ug/disk incubated for 20 +/- 4 hrs by agar disk diffusion method; format: functional; conditions: read-out: DIZ
Summary of the method: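 Agar disk diffusion on MH agar with 5% horse blood (MHF), surface-seeded by swab from a 0.5 McFarland inoculum (about 10^8 CFU/ml). Cellulose discs received 10 μl of a 5 g/L DMSO solution (50 μg). A DMSO-only disc served as control. Anaerobic incubation at 35 ± 2 °C for 20 ± 4 h; growth-inhibition diameter measured in mm.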

Enterococcus faecalis [4] = assay: Antimicrobial activity against Enterococcus faecalis ATCC 29212 at 50 ug/disk incubated for 20 +/- 4 hrs by agar disk diffusion method; format: functional; conditions: read-out: DIZ; summary of the method: as §1
Enterococcus faecium = assay: Antimicrobial activity against Enterococcus faecium AUS0004 at 50 ug/disk incubated for 20 +/- 4 hrs by agar disk diffusion method; format: functional; conditions: read-out: DIZ; summary of the method: as §1
Bacteroides fragilis = assay: Antimicrobial activity against Bacteroides fragilis ATCC 25285 at 50 ug/disk incubated for 20 +/- 4 hrs by agar disk diffusion method; format: functional; conditions: read-out: DIZ
Summary of the method: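 Anaerobic disk diffusion: MH agar + 5% horse blood seeded from a 0.5 McFarland swab, with discs of 50 μg compound (10 μl of 5 g/L DMSO solution) and a DMSO control disc. Kept at 35 ± 2 °C under anaerobic conditions for 20 ± 4 h; inhibition diameters recorded.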

Enterobacter cloacae = assay: Antimicrobial activity against Enterobacter cloacae clinical isolate at 50 ug/disk incubated for 20 +/- 4 hrs by agar disk diffusion method; format: functional; conditions: read-out: DIZ; summary of the method: as §1
Escherichia coli [5] = assay: Antimicrobial activity against Escherichia coli clinical isolate at 50 ug/disk incubated for 20 +/- 4 hrs by agar disk diffusion method; format: functional; conditions: read-out: DIZ; summary of the method: as §1
Escherichia coli [6] = assay: Antimicrobial activity against Escherichia coli ATCC 25922 at 50 ug/disk incubated for 20 +/- 4 hrs by agar disk diffusion method; format: functional; conditions: read-out: DIZ; summary of the method: as §1
Klebsiella pneumoniae = assay: Antimicrobial activity against Klebsiella pneumoniae clinical isolate at 50 ug/disk incubated for 20 +/- 4 hrs by agar disk diffusion method; format: functional; conditions: read-out: DIZ; summary of the method: as §1
Proteus vulgaris = assay: Antimicrobial activity against Proteus vulgaris clinical isolate at 50 ug/disk incubated for 20 +/- 4 hrs by agar disk diffusion method; format: functional; conditions: read-out: DIZ; summary of the method: as §1
Pseudomonas aeruginosa = assay: Antimicrobial activity against Pseudomonas aeruginosa clinical isolate at 50 ug/disk incubated for 20 +/- 4 hrs by agar disk diffusion method; format: functional; conditions: read-out: DIZ; summary of the method: as §1
[7] = system: Mycobacteroides abscessus; assay: Antimicrobial activity against Mycobacterium abscessus clinical isolate at 50 ug/disk incubated for 4 days by agar disk diffusion method; format: functional; conditions: 96 h, read-out: DIZ
Summary of the method: (§2)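 On MH agar with 5% horse blood, a 0.5 McFarland inoculum was swabbed and discs with 50 μg compound (from 5 g/L in DMSO) were laid down, alongside a DMSO control disc. Incubation was humid and aerobic at 35 ± 2 °C for 4 days, then growth-inhibition diameters were measured.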

[8] = system: Mycolicibacterium fortuitum; assay: Antimicrobial activity against Mycobacterium fortuitum clinical isolate at 50 ug/disk incubated for 4 days by agar disk diffusion method; format: functional; conditions: 96 h, read-out: DIZ; summary of the method: as §2
Staphylococcus aureus [9] = assay: Antimicrobial activity against Staphylococcus aureus ATCC 29213 by broth microdilution method; format: functional
Summary of the method: (§3)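 MICs were set by broth microdilution following EUCAST guidelines, from three independent experiments reported as values or ranges. MICs were measured only where disk-diffusion inhibition diameters were 9 mm or more.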

[10] = system: Staphylococcus epidermidis; assay: Antimicrobial activity against Staphylococcus epidermidis clinical isolate by broth microdilution method; format: functional; summary of the method: as §3
Listeria monocytogenes [11] = assay: Antimicrobial activity against Listeria monocytogenes clinical isolate by broth microdilution method; format: functional; summary of the method: as §3
[12] = system: Mycobacteroides abscessus; assay: Antimicrobial activity against Mycobacterium abscessus clinical isolate by broth microdilution method; format: functional; summary of the method: as §3
[13] = system: Mycolicibacterium fortuitum; assay: Antimicrobial activity against Mycobacterium fortuitum clinical isolate by broth microdilution method; format: functional; summary of the method: as §3
Enterococcus faecalis [14] = assay: Synergistic antimicrobial activity against Enterococcus faecalis ATCC 29212 assessed as DIZ at 50 ug/disk incubated for 20 +/- 4 hrs in presence of erythromycin by agar disk diffusion method (reference value: 20 millimeter); format: functional; conditions: read-out: DIZ
Listeria monocytogenes [15] = assay: Synergistic antimicrobial activity against Listeria monocytogenes clinical isolate assessed as DIZ at 50 ug/disk incubated for 20 +/- 4 hrs in presence of moxalactam by agar disk diffusion method (reference value: 13 millimeter); format: functional; conditions: read-out: DIZ
Listeria monocytogenes [16] = assay: Synergistic antimicrobial activity against Listeria monocytogenes clinical isolate assessed as DIZ at 50 ug/disk incubated for 20 +/- 4 hrs in presence of ofloxacin by agar disk diffusion method (reference value: 19 millimeter); format: functional; conditions: read-out: DIZ
MDA-MB-231 = assay: Cytotoxicity against human MDA-MB-231 cells assessed as decrease in cell viability in MTT assay; format: cell-based
Summary of the method: (§4)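 Cell viability was measured by MTT on a robotic screening platform. Residual viability was expressed as a percentage of the mean viable cells in DMSO-treated controls. Under 25-30% viability was considered cytotoxic, and IC50 values were derived.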

PC-3 = assay: Cytotoxicity against human PC3 cells assessed as decrease in cell viability in MTT assay; format: cell-based; summary of the method: as §4
NCI-H727 = assay: Cytotoxicity against human NCI-H727 cells assessed as decrease in cell viability in MTT assay; format: cell-based; summary of the method: as §4
[17] = Cytotoxicity against human NHFB cells assessed as decrease in cell viability in MTT assay; format: cell-based; summary of the method: as §4
Escherichia coli [18] = assay: Antimicrobial activity against Escherichia coli BW25113 at 10 mM/disk incubated for 20 +/- 4 hrs by agar disk diffusion method; format: functional; conditions: read-out: DIZ
Escherichia coli [19] = assay: Antimicrobial activity against Escherichia coli BW25113 by broth microdilution method; format: functional
Summary of the method: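 MIC by broth microdilution per EUCAST guidelines, in E. coli BW25113 and its previously described deletion derivative.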

Escherichia coli [20] = assay: Antimicrobial activity against TolC deficient Escherichia coli BW25113 by agar disk diffusion method; format: functional
Escherichia coli [21] = assay: Antimicrobial activity against arfA-arfB TolC deficient Escherichia coli BW25113 by agar disk diffusion method; format: functional
Escherichia coli [22] = assay: Antimicrobial activity against ssrA-TolC deficient Escherichia coli BW25113 by agar disk diffusion method; format: functional

SMILES	zone of inhibition at 50 µg/disc (Staphylococcus aureus [1]) [mm]	zone of inhibition at 50 µg/disc (Staphylococcus aureus [2]) [mm]	zone of inhibition at 50 µg/disc [3] [mm]	zone of inhibition at 50 µg/disc (Streptococcus pyogenes) [mm]	zone of inhibition at 50 µg/disc (Bacillus subtilis) [mm]	zone of inhibition at 50 µg/disc (Clostridium perfringens) [mm]	zone of inhibition at 50 µg/disc (Enterococcus faecalis [4]) [mm]	zone of inhibition at 50 µg/disc (Enterococcus faecium) [mm]	zone of inhibition at 50 µg/disc (Bacteroides fragilis) [mm]	zone of inhibition at 50 µg/disc (Enterobacter cloacae) [mm]	zone of inhibition at 50 µg/disc (Escherichia coli [5]) [mm]	zone of inhibition at 50 µg/disc (Escherichia coli [6]) [mm]	zone of inhibition at 50 µg/disc (Klebsiella pneumoniae) [mm]	zone of inhibition at 50 µg/disc (Proteus vulgaris) [mm]	zone of inhibition at 50 µg/disc (Pseudomonas aeruginosa) [mm]	zone of inhibition at 50 µg/disc [7] [mm]	zone of inhibition at 50 µg/disc [8] [mm]	MIC (Staphylococcus aureus [9]) [µg/mL]	MIC [10] [µg/mL]	MIC (Listeria monocytogenes [11]) [µg/mL]	other results
O=C(Nc1nnc(-c2ccc(C(F)(F)F)cc2)o1)c1ccc(Cl)nc1	30	22	28	10	24	13	23	23	16	6	6	6	6	8	6	14	19	2 to 4 (≈ 5.42 to 10.8 µM)	1 to 2 (≈ 2.71 to 5.42 µM)	8 (≈ 21.7 µM)	MIC [12]: 16 to 32 µg/mL (≈ 43.4 to 86.8 µM); MIC [13]: 8 µg/mL (≈ 21.7 µM); zone of inhibition at 50 µg/disc (Enterococcus faecalis [14]): 23 mm; zone of inhibition at 50 µg/disc (Listeria monocytogenes [15]): 30 mm; zone of inhibition at 50 µg/disc (Listeria monocytogenes [16]): 30 mm; IC50 (MDA-MB-231): > 25 µM; IC50 (PC-3): > 25 µM; IC50 (NCI-H727): > 25 µM; IC50 [17]: > 25 µM; zone of inhibition at 10000 µM (Escherichia coli [18]): 6 mm; MIC (Escherichia coli [19]): > 128 µM; diameter of the inhibition zone (DIZ) (Escherichia coli [20]): 23.6 mm; diameter of the inhibition zone (DIZ) (Escherichia coli [21]): 22.05 mm; diameter of the inhibition zone (DIZ) (Escherichia coli [22]): 27 mm
O=C(Nc1ncc(-c2ccc(F)cc2)o1)c1ccc(Cl)cc1	20	16	18	6	15	6	11	12	8	6	6	8	6	10	6	7	12	0.5 to 4 (≈ 1.58 to 12.6 µM)	0.25 (≈ 0.789 µM)	32 to 64 (≈ 101 to 202 µM)	MIC [12]: inactive; MIC [13]: 32 to 64 µg/mL (≈ 101 to 202 µM); zone of inhibition at 50 µg/disc (Enterococcus faecalis [14]): 20 mm; zone of inhibition at 50 µg/disc (Listeria monocytogenes [15]): 17 mm; zone of inhibition at 50 µg/disc (Listeria monocytogenes [16]): 15 mm; IC50 (MDA-MB-231): 5 µM; IC50 (PC-3): 2 µM; IC50 [17]: > 25 µM; zone of inhibition at 10000 µM (Escherichia coli [18]): 6 mm; MIC (Escherichia coli [19]): > 128 µM; diameter of the inhibition zone (DIZ) (Escherichia coli [20]): 11.33 mm; diameter of the inhibition zone (DIZ) (Escherichia coli [21]): 14 mm; diameter of the inhibition zone (DIZ) (Escherichia coli [22]): 13 mm
O=C(Nc1nnc(-c2ccc(F)cc2)o1)c1ccc(Cl)cc1	17	12	15	6	12	6	6	6	6	6	6	6	6	6	6	6	9	0.5 to 4 (≈ 1.57 to 12.6 µM)	0.5 to 4 (≈ 1.57 to 12.6 µM)	4 (≈ 12.6 µM)	MIC [12]: 64 µg/mL (≈ 201 µM); MIC [13]: 32 µg/mL (≈ 101 µM); IC50 (MDA-MB-231): 25 µM; IC50 (PC-3): 21 µM; IC50 (NCI-H727): 18 µM; IC50 [17]: > 25 µM; zone of inhibition at 10000 µM (Escherichia coli [18]): 6 mm; MIC (Escherichia coli [19]): > 128 µM; diameter of the inhibition zone (DIZ) (Escherichia coli [20]): 13 mm; diameter of the inhibition zone (DIZ) (Escherichia coli [21]): 12.3 mm; diameter of the inhibition zone (DIZ) (Escherichia coli [22]): 13 mm

Source: ChEMBL document CHEMBL4364345, “Synthesis and evaluation of 1,3,4-oxadiazole derivatives for development as broad-spectrum antibiotics” (Bioorg Med Chem, 2019)
